pIC50: −log10 of the molar value. The source made the active and inactive calls. The calls are words filed in the database; no cut-off is given here.
How the values were obtained:
[1] = Antitumor activity against human MDA231 cells after 24 to 48 hrs by MTT assay; format: functional, cell-based; details: MDA-MB-231
Summary of the method: (§1)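 MTT read-out. Cells grown at 37 °C in DMEM with 10 mM glucose, 10% fetal calf serum, penicillin/streptomycin and 2 mmol/L glutamine. Seeded at 10^5 cells per well and left 24 h to attach, then compound added over a range of concentrations and cells grown 24 or 48 h. MTT at 1 mg/mL for 2 h at 37 °C in the dark, formazan dissolved in DMSO, OD read at 550 nm. Values are % of vehicle control (0.5% DMSO); IC50 by linear and polynomial regression; triplicate.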

[2] = test system: SW-620; assay: Antitumor activity against human SW620 cells after 24 to 48 hrs by MTT assay; format: functional, cell-based; summary of the method: as §1
[3] = test system: U-937; assay: Antitumor activity against human U937 cells after 24 to 48 hrs by MTT assay; format: functional, cell-based; summary of the method: as §1
[4] = test system: SK-MEL-28; assay: Antitumor activity against human SK-MEL-28 cells after 24 to 48 hrs by MTT assay; format: functional, cell-based; summary of the method: as §1
[5] = test system: SF-295; assay: Antitumor activity against human SF295 cells after 24 to 48 hrs by MTT assay; format: functional, cell-based; summary of the method: as §1
[6] = test system: SNB-19; assay: Antitumor activity against human SNB19 cells after 24 to 48 hrs by MTT assay; format: functional, cell-based; summary of the method: as §1
[7] = test system: COLO 205; assay: Antitumor activity against human COLO205 cells after 24 to 48 hrs by MTT assay; format: functional, cell-based; summary of the method: as §1
[8] = test system: HT-29; assay: Antitumor activity against human HT-29 cells after 24 to 48 hrs by MTT assay; format: functional, cell-based; summary of the method: as §1
[9] = test system: Caco-2; assay: Antitumor activity against human undifferentiated Caco2 cells after 24 to 48 hrs by MTT assay; format: functional, cell-based; summary of the method: as §1
[10] = test system: Caco-2; assay: Antitumor activity against human differentiated Caco2 cells after 24 to 48 hrs by MTT assay; format: cell-based; summary of the method: as §1
[11] = organism: Homo sapiens; assay: Inhibition of human topoisomerase 2-mediated relaxation of supercoiled pBR322 DNA relaxation at 5 uM after 6 mins by agarose gel electrophoresis
Summary of the method: (§2)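 Compound at 5 or 10 μM. Run 6 min at 37 °C and stopped with EDTA/SDS/glycerol dye. Products run on 1% agarose in 0.5× TBE at 4 V/cm for 1 h, stained with ethidium bromide, bands quantified.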

[12] = organism: Homo sapiens; assay: Inhibition of human topoisomerase 2-mediated relaxation of supercoiled pBR322 DNA relaxation at 10 uM after 6 mins by agarose gel electrophoresis; summary of the method: as §2
[13] = organism: Homo sapiens; assay: Inhibition of human topoisomerase 2-mediated relaxation of supercoiled pBR322 DNA relaxation at 0.04 to 0.92 uM after 6 mins by agarose gel electrophoresis
[14] = test system: H9c2; assay: Cardiotoxicity in rat H9c2 cells at 1 uM measured up to 120 hrs by MTT assay; format: toxicity, cell-based; details: h9c2, 120 h
Summary of the method: (§3)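 Rat H9C2 cardiomyoblasts, passages 4–10, grown at 37 °C in DMEM with FBS, glutamine and penicillin/streptomycin. Plated at 2000 cells/well in quadruplicate and given compound at 1 μM for the indicated times. MTT reagent added for 2 h in the incubator, then absorbance read at 570 nm. Data are mean ± SD.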

[15] = test system: MDA-MB-435; assay: Antitumor activity against human MDA-MB-435 cells after 24 to 48 hrs by MTT assay; format: functional, cell-based
Summary of the method: as §1, with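 “nm.” for “nm. Values are % of vehicle control (0.5% DMSO); IC50 by linear and polynomial regression; triplicate.”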

[16] = Antitumor activity against human IGROV cells after 24 to 48 hrs by MTT assay; format: functional, cell-based
Summary of the method: as §1, with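 “nm.” for “nm. Values are % of vehicle control (0.5% DMSO); IC50 by linear and polynomial regression; triplicate.”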

[17] = test system: Caco-2; assay: Selectivity index, ratio IC50 for undifferentiated human Caco2 cells to IC50 for differentiated human Caco2 cells; format: functional
Summary of the method: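 Ratio of MTT IC50 in undifferentiated to differentiated Caco-2 cells. MTT conditions: 24 or 48 h exposure, formazan dissolved in DMSO, read at 550 nm, IC50 by regression, triplicate.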

[18] = test system: MCF7; assay: Cytotoxicity against human MCF7 cells; format: functional, cell-based; summary of the method: as §1
[19] = test system: MCF7; assay: Drug uptake in human MCF7 cells assessed as nuclear localization at 50 nM after 30 mins by confocal microscopic analysis; format: ADME, cell-based; details: mcf7, 0.5 h, 0.05 µM
Summary of the method: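 Imaging in MCF-7 cells by confocal microscopy with 50 nM labeled compound. Cells fixed in paraformaldehyde for 30 min at 4 °C, permeabilized with Triton X-100 for 30 min at 4 °C, and nuclei stained with Hoechst 33342. Images taken with a 63× oil objective.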

[20] = organism: Homo sapiens; assay: Inhibition of human topoisomerase 2-mediated relaxation of supercoiled pBR322 DNA relaxation after 6 mins by agarose gel electrophoresis
[21] = test system: Nucleic Acid; assay: Binding affinity to poly(dG-dC).poly(dG-dC) DNA assessed as compound/DNA complex formation at 1 mM by STD NMR spectrophotometric analysis; format: nucleic-acid assay
Summary of the method: (§4)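 Ligand at 1.0 mM with poly(dG-dC)·poly(dG-dC) at 50 μM (as phosphate groups), a 20:1 ligand excess, in H2O/D2O 9:1 with 100 mM phosphate-buffered saline, pH 7.1. Water suppressed by DPFGSE. STD effects taken relative to a reference spectrum with off-resonance saturation at δ −16 ppm, 2 s saturation, typically 512 scans. WaterLOGSY spectra recorded with and without DNA.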

[22] = test system: Nucleic Acid; assay: Binding affinity to poly(dG-dC).poly(dG-dC) DNA assessed as compound/DNA complex formation at 1 mM by WaterLOGSY NMR spectrophotometric analysis; format: nucleic-acid assay; summary of the method: as §4
[23] = test system: Nucleic Acid; assay: Binding affinity to DNA assessed as binding mode index by measuring aliphatic signals by DF-STD spectrophotometric analysis; format: nucleic-acid assay
Summary of the method: (§5)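 DF-STD NMR on poly(dG-dC)·poly(dG-dC) in H2O/D2O 9:1 with 100 mM phosphate-buffered saline, pH 7.1. Ligand 1.0 mM; DNA 50 μM as phosphate (20:1 ligand excess). Saturation is centred on the aromatic or low-field aliphatic region for 2 s, with a reference off-resonance at δ −16 ppm and 512 scans. The binding mode index is the relative response of ligand protons to base versus sugar/backbone saturation.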

[24] = test system: Nucleic Acid; assay: Binding affinity to DNA assessed as binding mode index by measuring aromatic signals by DF-STD spectrophotometric analysis; format: nucleic-acid assay; summary of the method: as §5
[25] = test system: Caco-2; assay: Cell cycle arrest in human Caco2 cells assessed as accumulation at G1 phase at 1 uM after 48 hrs by propidium iodide staining based flow cytometric analysis (reference value: 42%); format: functional
[26] = test system: Caco-2; assay: Cell cycle arrest in human Caco2 cells assessed as accumulation at G2/M phase at 1 uM after 48 hrs by propidium iodide staining based flow cytometric analysis (reference value: 21%); format: functional
[27] = test system: Caco-2; assay: Cell cycle arrest in human Caco2 cells assessed as accumulation at S phase at 1 uM after 48 hrs by propidium iodide staining based flow cytometric analysis (reference value: 36%); format: functional
[28] = test system: Caco-2; assay: Induction of cyclin A expression in human Caco2 cells at 1 uM after 48 hrs by Western blot analysis; format: functional
Summary of the method: (§6)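 Caco-2 cells treated for 48 h (1 or 5 μM for Hsp27; 1 μM for cyclin A). Lysed in ice-cold 50 mM Tris, 150 mM NaCl, 10 mM EDTA, 1% Triton with protease inhibitors. Equal protein run on 8–12% SDS-PAGE and transferred to nitrocellulose. Primary antibody overnight in TBS/Tween/1% milk, then HRP secondary; bands detected by ECL.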

[29] = test system: Caco-2; assay: […] of cell differentiation in human Caco2 cells assessed as increase in ALP activity at 1 uM after 48 hrs; format: functional; set-up: scale not given: the % may be the effect or the level left
Summary of the method: (§7)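 Caco-2 cells cultured 48 h with 0, 1, 5 or 10 μM compound. Attached and floating cells washed and lysed in 0.25% sodium deoxycholate. ALP activity measured with a diagnostic ALP reagent and protein by Bradford microassay. Activity expressed as units per mg protein, as a differentiation marker.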

[30] = test system: Caco-2; assay: […] of cell differentiation in human Caco2 cells assessed as increase in ALP activity at 5 uM after 48 hrs; format: functional; set-up: scale not given: the % may be the effect or the level left; summary of the method: as §7
[31] = test system: Caco-2; assay: Increase in Hsp27 protein expression in human Caco2 cells after 48 hrs by Western blot analysis; format: functional, cell-based; summary of the method: as §6
[32] = Cardiotoxicity in rat H9c2 cells assessed as cell viability at 1 uM up to 120 hrs by MTT assay; format: toxicity, cell-based; details: read-out: Activity; summary of the method: as §3

| SMILES | pIC50 [2] | pIC50 [3] | pIC50 [4] | pIC50 [7] | pIC50 [8] | pIC50 [9] | pIC50 [10] | pIC50 [1] | pIC50 [5] | pIC50 [6] | also measured |
| --- | --- | --- | --- | --- | --- | --- | --- | --- | --- | --- | --- |
| CN(C)CCNC(=O)Nc1csc2c1C(=O)c1ccccc1C2=O | 5.23 | 5.01 |  |  |  |  |  | 5.06 |  |  |  |
| COc1cccc2c1C(=O)c1c(O)c3c(c(O)c1C2=O)C[C@@](O)(C(=O)CO)C[C@@H]3O[C@H]1C[C@H](N)[C@H](O)[C@H](C)O1 [DOXORUBICIN] | 6.92 | 6.03 | 6.22 | 5.82 | 5.96 | 5.17 | 6.22 | 5.95 | 5.36 | 6.10 | inhibition [11]: Active; inhibition [12]: Active; inhibition [13]: Active; Activity [14]: Toxic |
| NCCCC[C@H](N)C(=O)Nc1csc2c1C(=O)c1ccccc1C2=O | < 4.40 | 4.70 |  |  |  |  |  | < 4.40 |  |  |  |
| CCN(CC)CC(=O)Nc1csc2c1C(=O)c1ccccc1C2=O | 5.40 | 5.29 |  |  |  |  |  | 5.07 |  |  |  |
| O=C(CCN1CCOCC1)Nc1csc2c1C(=O)c1ccccc1C2=O | 4.70 | 5.14 |  |  |  |  |  | 5.00 |  |  |  |
| CN(C)CCNCCC(=O)Nc1csc2c1C(=O)c1ccccc1C2=O.Cl.Cl | 6.22 | 5.89 | 6.52 | 5.96 | 6.30 | 6.10 | 5.42 | 5.70 | 6.22 | 6.05 | pIC50 [18]: 6.22; pIC50 [15]: 6.30; pIC50 [16]: 5.70; Ratio IC50 [17]: 0.21; Drug uptake [19]: Active; inhibition [20]: Dose-dependent effect; Activity [21]: Active; Activity [22]: Active; Activity [23]: 0.9; Activity [24]: 1.01; Activity [25]: 20%; Activity [26]: 26%; Activity [27]: 53%; Activity [28]: 43%; Activity [29]: 35%; Activity [30]: >180%; Activity [31]: Dose-dependent effect; viability at 120 h, 1 µM [32]: 76% |

More lines, main results first:

| pIC50 [2] | pIC50 [3] | pIC50 [4] | pIC50 [7] | pIC50 [8] | pIC50 [9] | pIC50 [10] | SMILES | pIC50 [1] | pIC50 [5] | pIC50 [6] | also measured |
| --- | --- | --- | --- | --- | --- | --- | --- | --- | --- | --- | --- |
| 4.69 | 4.82 |  |  |  |  |  | O=C(CCO)Nc1csc2c1C(=O)c1ccccc1C2=O | 5.04 |  |  |  |
| 4.91 | 5.04 |  |  |  |  |  | C[C@H](N)C(=O)Nc1csc2c1C(=O)c1ccccc1C2=O | < 4.40 |  |  |  |
| 5.64 | 5.15 |  |  |  |  |  | NCC(=O)Nc1csc2c1C(=O)c1ccccc1C2=O | 5.21 |  |  |  |
| 6.10 | 5.77 | 5.82 | 6.40 | 6.22 | 5.59 | 5.21 | NCCC(=O)Nc1csc2c1C(=O)c1ccccc1C2=O.O=C(O)C(F)(F)F | 5.43 | 5.55 | 5.80 | pIC50 [15]: 6.40; pIC50 [16]: 5.92; Ratio IC50 [17]: 0.43 |
